Assay outcomes: PubChem BioAssay, several laboratories
Sampled rows, rich in hits. Any-hit rate of the full collection: about 3.4%.
HTR2A ag: activates the mouse 5-HT2A serotonin receptor | P35363 | CHO-K1 mHTR2A beta-arrestin complementation, luminescence; percent of 30 µM serotonin response | activation, % at 7.6 µM | hit rate 0.66% among 360,000 | AID 624169;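 active = activation above a run cutoff, the mean activation of all tested compounds plus 3 SD, cut at about 14% in these data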
Target sequence (P35363 whole entry, looked up): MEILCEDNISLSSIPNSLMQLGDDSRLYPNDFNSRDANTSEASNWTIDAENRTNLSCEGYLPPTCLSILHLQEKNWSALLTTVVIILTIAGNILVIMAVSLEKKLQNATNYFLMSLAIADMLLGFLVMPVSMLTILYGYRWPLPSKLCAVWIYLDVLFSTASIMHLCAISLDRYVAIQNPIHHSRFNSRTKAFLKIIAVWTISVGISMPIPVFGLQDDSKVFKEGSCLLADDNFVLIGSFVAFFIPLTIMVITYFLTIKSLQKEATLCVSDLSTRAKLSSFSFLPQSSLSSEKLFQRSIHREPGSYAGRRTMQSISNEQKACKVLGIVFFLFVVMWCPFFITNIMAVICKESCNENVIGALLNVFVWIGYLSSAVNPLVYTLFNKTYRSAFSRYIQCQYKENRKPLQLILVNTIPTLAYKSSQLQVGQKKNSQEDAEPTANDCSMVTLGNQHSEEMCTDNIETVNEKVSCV
ANO1 block: inhibitors of mouse TMEM16A calcium-activated chloride channel; AID 588511; Q8BHY3; hit rate 1.2% among 310,000; normalized B-score (activity score, 25-100; higher = stronger inhibition) at 10 µM; HEK293 TMEM16A/YFP iodide influx fluorescence, ionomycin;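 active = ratio plate-corrected score three or more library SD toward inhibition, starting fluorescence score within five deviations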;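 also: score derived from kinetic fluorescence span divided by baseline fluorescence per well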
MC4R barr agon: human MC4R agonism via beta-arrestin. U2OS MC4R beta-arrestin complementation, luminescence; percent of melanotan II response, DMSO zero. activation, % at 8.9 µM. hit rate 0.98% among 360,000. AID 540308;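 active = activation above a per-plate cutoff, the mean activation of sample wells on that plate plus 3 SD, cut at about 8% in these data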
beta cell repl: inducers of beta-cell replication in MIN6 cells; hit rate 0.29% among 330,000; MIN6 cells proliferation, ATPlite luminescence, 48 h; cells starved in 0.2% serum; 100% = growth in 10% serum; AID 2380; proliferation, % at 10 µM;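 active = compounds whose signal lies at least 3.5 SD above the mean of all wells on their plate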
MC4R antag cAMP: antagonists of human melanocortin 4 receptor (MC4R). MC4R-expressing cells, MTII-stimulated cAMP, LANCE TR-FRET. inhibition, % at 6.5 µM. hit rate 0.48% among 360,000. P32245;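 active = inhibition above its plate's cutoff, the mean of tested wells on that plate plus 3 SD, cut at about 29% in these data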
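Test system: U2OS cells stably expressing human melanocortin 4 receptor (MC4R); also added: Melanotan II challenge; compound: 6.5 µM single dose; timing: 30-min compound preincubation, 1-h Melanotan II challenge, 1-h detection, room temperature; signal: Eu-cAMP/anti-cAMP TR-FRET, emission 671 nm; repeats: one well per compound, no replicates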
ANO1 activ: activators or potentiators of mouse TMEM16A chloride channel | Q8BHY3 | HEK293 TMEM16A/YFP-H148Q/I152L, iodide quench fluorescence; hits give low values | B-score at 10 µM | hit rate 0.3% among 340,000;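 active = fluorescence-ratio B-score plate-corrected deviation score at least 3 library SD below zero, with starting fluorescence score within 5 deviations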;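 also: channel opened by trigger with iodide after compound preincubation; score built on the fluorescence ratio of max minus min over baseline; more negative score means more quench and so TMEM16A activation or potentiation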
cAMP nonselect: U2OS forskolin cAMP inhibition counter-screen. inhibition, % at 6.5 µM. parental U2OS, LANCE TR-FRET. AID 602193. hit rate 26% among 1,600. shares compounds with MC4R antag cAMP;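 active = mean inhibition over triplicates above the low-control well mean plus 3 SD, set per campaign, cut at about 13% in these data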;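 also: signal is single emission at 671 nm which falls as cellular cAMP rises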
MC4R cAMP antag: human MC4R cAMP antagonism confirmation. inhibition, % at 6.5 µM. shares compounds with MC4R antag cAMP. hit rate 27% among 1,600. MC4R-expressing cells, MTII-stimulated cAMP, TR-FRET. AID 602195; in the data active = inhibition above about 29%
MC4R barr conf: human MC4R beta-arrestin agonism confirmation. shares compounds with MC4R barr agon. U2OS MC4R beta-arrestin recruitment, luminescence; scaled DMSO 0%, Melanotan II 100%. activation, % at 8.9 µM. hit rate 31% among 2,400. AID 602192;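 active = mean activation across replicates above the hit cutoff set in the earlier primary screen, cut at about 8% in these data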
MOR DOR agonist: activates mu-delta opioid heterodimer, MC4R agonist counter-screen. shares compounds with MC4R barr agon. U2OS PathHunter beta-arrestin, beta-gal luminescence; percent of deltorphin B response, DMSO zero. activation, % at 9.2 µM. hit rate 5.8% among 2,400;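 active = mean activation across replicates exceeds the hit threshold derived in the earlier primary screen, cut at about 18% in these data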
TMEM16A reconf: TMEM16A (mouse) chloride channel inhibition, re-confirmation; HEK293 TMEM16A/YFP-H148Q, iodide quench fluorescence; ionomycin added to raise cell calcium; AID 652189; inhibition, % at 10 µM; hit rate 39% among 2,300; shares compounds with ANO1 block;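 active = mean duplicate percent inhibition, scaled so buffer wells are 0 and the reference blocker 100, over three buffer SD above buffer mean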
HEK293 Ca mobil: calcium mobilization counter-screen hit for TMEM16A inhibitor series; hit rate 2% among 2,300; shares compounds with ANO1 block; calcium response (% of ionomycin), % at 10 µM; AID 652231; TMEM16A/YFP HEK293, Fluo4 calcium mobilization;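 active = duplicate-averaged calcium signal over 20% of the ionomycin maximum, relative to buffer baseline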;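 also: each well's signal is peak minus trough fluorescence divided by its pre-addition baseline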
YFP-HEK293 quench: acts in parental YFP-HEK293 cells lacking TMEM16A, counter-screen | shares compounds with ANO1 block | iodide YFP quench, ionomycin | YFP ratio F(max-min)/F0 at 10 µM | 2,300 tested, under 10 active | AID 652233;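 active = yellow fluorescent protein signal ratio exceeding the buffer control mean by over 5 SD of those controls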;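 also: ratio is mean of duplicate wells from kinetic YFP trace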
ClC-1 inh: blocks the rat ClC-1 voltage-dependent chloride channel; shares compounds with ANO1 block; CHO ClC-1-YFP, iodide influx fluorescence quench; iodide control reads 0, buffer control 100; ratio percent, % at 10 µM; 2,300 tested, under 10 active; AID 652236;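 active = duplicate-mean ratio percent above the mean of iodide-only control wells, which defines zero, plus 5 of their SD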;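 also: higher percent means stronger block of ClC-1 iodide influx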
OPRM1 ag: OPRM1 agonism in mouse HTR2A counterscreen; U2OS OPRM1 beta-arrestin PathHunter, luminescence; DMSO 0%, DAMGO 9.3 µM 100%; shares compounds with HTR2A ag; hit rate 5.3% among 2,300; AID 624380; activation, % at 9.3 µM;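 active = mean activation above the mean of DMSO-only wells plus 3 SD, cut at about 0.5% in these data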
m5-HT2A ag conf: mouse HTR2A agonism confirmed; CHO-K1 PathHunter beta-arrestin recruitment, luminescence; DMSO 0%, 30 µM serotonin 100%; hit rate 19% among 2,300; shares compounds with HTR2A ag; activation, % at 7.6 µM;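 active = mean activation across triplicates above the hit threshold derived in the original primary screen, cut at about 15% in these data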
Hits are given with their value; 0 = inactive; - = no result given.

SMILES	HTR2A ag	ANO1 block	MC4R barr agon	beta cell repl	MC4R antag cAMP	ANO1 activ	cAMP nonselect	MC4R cAMP antag	TMEM16A reconf	HEK293 Ca mobil	YFP-HEK293 quench	ClC-1 inh	others
CCCCNS(=O)(=O)c1ccc(NS(=O)(=O)c2c(C)cc(C)cc2C)cc1	17.6	0	11.6	0	0	0	-	-	-	-	-	-	MC4R barr conf=0;MOR DOR agonist=0;OPRM1 ag=0;m5-HT2A ag conf=0
CCn1cc(C(=O)NCc2ccccn2)c(=O)c2cc(F)c(N3CCN(C)CC3)cc21	0	0	0	0	0	0	-	-	0	0	0	0
O=C(Nc1nnc(-c2ccccc2)s1)c1cc(S(=O)(=O)N2CCOCC2)c(Cl)cc1Cl	0	25	0	0	32	0	0	0	0	0	0	0
CN(C)C(=O)N1CCc2ccc([N+](=O)[O-])cc21	0	-	0	-	0	-	-	-	-	-	-	-
Cc1ccccc1OCC(=O)N/N=C/c1cn(Cc2ccccc2)c2ccccc12	0	0	33	0	0	0	-	-	-	-	-	-	MC4R barr conf=12;MOR DOR agonist=0
COc1ccccc1CN(C)C(=O)c1ccc(COc2ccccc2)cc1	0	100	0	0	31	0	0	0	0	0	0	0
CC(C)(CNC(=O)c1ccc([N+](=O)[O-])c(Cl)c1)CNC(=O)c1ccc([N+](=O)[O-])c(Cl)c1	0	100	0	0	31	0	0	44	0	0	0	0
Cc1ccc(NC(=O)C(C)c2ccc(-c3ccccc3)c(F)c2)c(C)c1 (centres undefined)	0	25	9.6	0	0	0	-	-	0	0	0	0	MC4R barr conf=0;MOR DOR agonist=0
CC(C)(C)OC(=O)CNC(=O)c1[nH]cnc1C(=O)NCC(=O)OCc1ccccc1	15	0	0	0	42	0	0	0	-	-	-	-	OPRM1 ag=0;m5-HT2A ag conf=0
O=C(OCCOc1cccc(Cl)c1)c1ccc2ncsc2c1	0	0	0	0	0	0	-	-	-	-	-	-
CC(=O)Nc1cc(-c2ccc(N3CCN(C)CC3)cc2)cn2c(-c3ccccc3)cnc12	0	-	0	-	0	-	-	-	-	-	-	-
CN(c1ccccc1)S(=O)(=O)c1ccc(NC(=O)c2nc(S(C)(=O)=O)ncc2Cl)cc1	0	25	0	0	57	-5.5	26	36	18%	0	0	0
COc1ccc(NC(=O)CSc2nnc(-c3ccccc3)n2N)cc1	0	0	0	0	0	0	-	-	-	-	-	-
c1ccc2c(C3OCC4(CCCCC4)CO3)cccc2c1	0	-	0	-	0	-	-	-	-	-	-	-
